Bioassay records: PubChem, Sanford-Burnham Center for Chemical Genomics
EBI2 antag = EBI2 (human) antagonism; P32249; EBI2 beta-arrestin recruitment, luminescence, 7a,25-OHC stimulated; inhibition, % at 5 µM; 360,000 compounds, 0.81% hits; in the data active = inhibition above about 38%;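 also: enzyme fragment complementation signal reports receptor beta-arrestin coupling in cells; 0% = agonist plus DMSO wells and 100% = wells without agonist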
Target sequence (P32249 whole entry, looked up, the tested form may be a part): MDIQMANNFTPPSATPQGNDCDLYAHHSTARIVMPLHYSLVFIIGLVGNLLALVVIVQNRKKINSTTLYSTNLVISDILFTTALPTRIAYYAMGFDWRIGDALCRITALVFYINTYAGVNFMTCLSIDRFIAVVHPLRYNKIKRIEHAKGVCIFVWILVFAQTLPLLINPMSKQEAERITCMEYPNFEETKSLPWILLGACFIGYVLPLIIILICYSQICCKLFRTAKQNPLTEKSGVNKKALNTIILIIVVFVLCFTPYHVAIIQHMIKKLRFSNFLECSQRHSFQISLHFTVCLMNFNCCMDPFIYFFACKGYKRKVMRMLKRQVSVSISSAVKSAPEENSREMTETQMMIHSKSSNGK
APJ ag = agonists of human APJ apelin receptor. CHO-K1 APJ PathHunter beta-arrestin, luminescence; 0% DMSO wells, 100% apelin. activation, % at 20 µM. 330,000 compounds, 0.11% hits. AID 2520;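 active = activation more than six SD over the plate average, tested at 20 µM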;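 also: 0% = DMSO alone and 100% = apelin-13 at 10 nM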
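Material: engineered CHO-K1 APJ arrestin reporter cells; amount: 1000 CHO-K1 reporter cells seeded per well; incubation: compound stimulation 90 min at 25 °C, detection 60 min; signal: luminescent beta-gal fragment complementation, chemiluminescent substrate; read-out basis: APJ agonist activity; controls: DMSO-only wells as negative, 10 nM Apelin-13 as positive control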
APJ antag = APJ receptor antagonism; P35414; CHO-K1 APJ beta-arrestin complementation, luminescence; inhibition, % at 20 µM; 330,000 compounds, 0.32% hits;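 active = inhibition above about 40% at 20 µM, limit read from the data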;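 also: cells challenged with 10 nM apelin-13 agonist together with compound; plate controls were apelin-13 plus DMSO wells for no effect and DMSO wells lacking apelin-13 for full effect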
CXCR6 block = inhibitors of human CXCR6 receptor. inhibition, % at 20 µM. 360,000 compounds, 0.36% hits. CHO-K1 PathHunter CXCR6 beta-arrestin, luminescence. O00574; in the data active = inhibition above about 34%, passing the limit was not always enough;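 also: antagonist mode with CXCL16 agonist at 10 nM final; 0% = 10 nM CXCL16 with DMSO and 100% = unstimulated wells without agonist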
CCR6 antagonist = blocks CCL20-driven beta-arrestin recruitment at human CCR6; inhibition, % at 20 µM; P51684; 340,000 compounds, 0.49% hits; CHO-K1 CCR6 PathHunter beta-arrestin, luminescence, CCL20-stimulated;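 active = compounds whose inhibition of the agonist-driven luminescence signal at 20 µM reaches about 50%, limit read from the data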;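 also: cells stimulated with CCL20 at 14 nM final; plate controls were DMSO with CCL20 for no effect and DMSO without agonist for full effect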
APJ ag conf = APJ receptor agonism confirmation | shares compounds with APJ ag | AID 2764 | CHO-K1 APJ PathHunter beta-arrestin, luminescence | activation, % at 20 µM | 310 compounds, 10% hits;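 active = activation above 40%, taking the highest of four retests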;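 also: plate controls were DMSO wells for no effect and apelin-13 at 10 nM for full effect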
The depositor's hits bear a star. Most compounds without a hit are left out; they make up all but 1.5% or so of the library.

Results for COc1ccccc1NC(=O)COc1ccc(/C=N/NC(=O)CSCc2cc(C)cc(C)c2)cc1 ?
EBI2 antag: 10; APJ ag: -4; APJ antag: 11; CXCR6 block: -6; CCR6 antagonist: 7

What do the screens show for `Cc1ccc(C(=O)N2CCN(c3ncnc4c3cnn4-c3ccccc3)CC2)cc1`?
EBI2 antag: 13; APJ ag: 32*; APJ antag: -20; CXCR6 block: -9; APJ ag conf: -2

What do the screens show for `Cc1cc(C(=O)CSc2nc3ccccc3[nH]2)c(C)n1CC1CCCO1` (configuration not stated)?
EBI2 antag: -97; APJ ag: 21*; APJ antag: -27; CXCR6 block: -5; CCR6 antagonist: -43; APJ ag conf: 13

What do the screens show for `C[C@@H]1CN([C@H](C)CO)C(=O)CCCn2nncc2CO[C@@H]1CN(C)C(=O)c1cc(-c2ccccc2)on1`?
EBI2 antag: -5; CXCR6 block: -6

Results for Cc1cc(C)nc(SSc2nc(C)cc(C)n2)n1 ?
EBI2 antag: 12; APJ ag: -2; APJ antag: 3; CXCR6 block: 2; CCR6 antagonist: 1

What do the screens show for `CCOc1ncccc1C(=O)Nc1cc(S(=O)(=O)N2CCCCC2)ccc1OC`?
EBI2 antag: -6; APJ ag: 25*; APJ antag: 0; CXCR6 block: -6; CCR6 antagonist: 0; APJ ag conf: -3

How did Cc1ccc(S(=O)(=O)N2C(=O)CCC2C(=O)O/N=C(\N)c2ccc([N+](=O)[O-])cc2)cc1 (configuration not stated) do in these assays?
EBI2 antag: -18; APJ ag: 36*; APJ antag: -134; CXCR6 block: -17; CCR6 antagonist: -26; APJ ag conf: 20

How did Cc1ccc(S(=O)(=O)Nc2cc(C(F)(F)F)ccc2N2CCOCC2)c(C)c1 do in these assays?
EBI2 antag: -8; APJ ag: -2; APJ antag: -16; CXCR6 block: -4; CCR6 antagonist: 9

What do the screens show for `O=C(CSc1ncnc2ccccc12)NCC(=O)c1ccccc1`?
EBI2 antag: -3; APJ ag: 1; APJ antag: 4; CXCR6 block: -1; CCR6 antagonist: 3

What do the screens show for `Oc1ccc(/C=N/Nc2ccnc3cc(Cl)ccc23)c(O)c1`?
EBI2 antag: 46*; APJ ag: 2; APJ antag: -13; CXCR6 block: -3; CCR6 antagonist: 11

How did COC(=O)c1ccc(-c2cc(CC3(C(=O)OC)CCN(C(=O)OC(C)(C)C)CC3)on2)cc1 do in these assays?
EBI2 antag: -13; APJ ag: 36*; APJ antag: -26; CXCR6 block: -31; CCR6 antagonist: -10; APJ ag conf: 20

Results for Cc1ccc(C)c(NC(=O)/C(C#N)=C/c2ccc(Sc3nncn3C)c([N+](=O)[O-])c2)c1 ?
APJ ag: 44*; APJ antag: -5; APJ ag conf: 37

Results for O=S(=O)(O)c1ccc(N=Nc2ccccc2)cc1 ?
EBI2 antag: -8; APJ ag: -3; APJ antag: 12; CXCR6 block: 9; CCR6 antagonist: 17

Results for Cc1cc(C)nc(/N=C(\N)Nc2ccc(OCCC(C)C)cc2)n1 ?
EBI2 antag: -19; APJ ag: 16*; APJ antag: -3; CXCR6 block: -3; CCR6 antagonist: -1; APJ ag conf: 7

How did CC1(c2nc3ccccc3[nH]2)c2ccccc2C(=O)N1C1CC1 (configuration not stated) do in these assays?
EBI2 antag: 2; CXCR6 block: 1

Results for Cc1ccc(-c2cc(C(=O)Nc3ccncc3)c3ccccc3n2)cc1 ?
EBI2 antag: -41; APJ ag: 31*; APJ antag: -24; CXCR6 block: -6; CCR6 antagonist: -36; APJ ag conf: 11

Results for Cc1cccc(NC(=S)NC(=O)/C=C/c2ccccc2)n1 ?
EBI2 antag: -36; APJ ag: 11*; APJ antag: -57; CXCR6 block: -5; CCR6 antagonist: -8; APJ ag conf: 28

What do the screens show for `Cc1ccc(OCC(=O)NCCC2=CCCCC2)cc1`?
EBI2 antag: 5; APJ ag: -3; APJ antag: 7; CXCR6 block: 6; CCR6 antagonist: -2

Results for Cc1ccc(-n2nnnc2C(Cl)(Cl)c2nnnn2-c2ccc(C)cc2)cc1 ?
EBI2 antag: 9; APJ ag: 34*; APJ antag: -28; CXCR6 block: 9; CCR6 antagonist: 52*; APJ ag conf: 41*

Results for Cc1ccc(-n2ncc3c(N4CCN(c5ccccc5)CC4)ncnc32)c(C)c1 ?
EBI2 antag: -19; APJ ag: 17*; APJ antag: -29; CXCR6 block: -5; CCR6 antagonist: -13; APJ ag conf: 40*

What do the screens show for `CCCS(=O)(=O)c1ncc(Cl)c(C(=O)Nc2ccc(S(=O)(=O)Nc3ncccn3)cc2)n1`?
EBI2 antag: -9; APJ ag: -3; APJ antag: 9; CXCR6 block: -5; CCR6 antagonist: -5

Results for COc1ccc(S(=O)(=O)N2CCN(C(=O)COc3ccccc3)CC2)cc1 ?
EBI2 antag: 36; APJ ag: -3; APJ antag: 11; CXCR6 block: -14; CCR6 antagonist: 29

What do the screens show for `COc1cc2nc(N3CCN(c4cc(C)ccc4C)CC3)nc(N)c2cc1OC`?
EBI2 antag: 16; APJ ag: 20*; APJ antag: -26; CXCR6 block: -23; CCR6 antagonist: -5; APJ ag conf: 34

What do the screens show for `CCN1C(=O)/C(=C\C=C\c2ccccc2[N+](=O)[O-])SC1=S`?
EBI2 antag: 17; APJ ag: 4; APJ antag: -48; CXCR6 block: 0; CCR6 antagonist: 13

How did CCN(CC)C(=O)c1ccc(-c2ccccc2)cc1 do in these assays?
EBI2 antag: 12; APJ ag: -3; APJ antag: -8; CXCR6 block: -3; CCR6 antagonist: 5

How did COc1cccc(NC(=O)N(C)C[C@@H]2Oc3cc(Br)ccc3S(=O)(=O)N([C@@H](C)CO)C[C@H]2C)c1 do in these assays?
EBI2 antag: -5; CXCR6 block: 6

What do the screens show for `CNC(=S)NNC(=O)CCn1nc(C)c(Br)c1C`?
EBI2 antag: -4; APJ ag: -2; APJ antag: 21; CXCR6 block: -1; CCR6 antagonist: -6
